Bioassay records: PubChem, Broad Institute
Most compounds without a hit are left out; they make up all but 3.1% or so of the library.
rRNA inh HTS: inhibitors of bacterial rRNA selective over humanized ribosomes | E. coli WT GFP vs humanized-ribosome RFP mutants, fluorescence, 24 h; active compounds read low; DMSO median 0, no signal -100 | GFP signal change (wild-type ribosome), % (no concentration beside the values) | 350,000 tested, 1.6% active;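 active means significant combined selectivity score with lowered wild-type GFP, culture density cut under 30%, mutant RFP and density less affected; inactive means any of these conditions unmet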
Cneo AK release: causes C. neoformans cell lysis. adenylate kinase release luminescence, 4 h; normalised: neutral wells 0, clomiphene wells 100. lysis activity, % at 15 µM. 360,000 tested, 0.2% active;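 active means mean lysis activity across replicates of at least 80%, whatever share of replicates individually reach that level; inactive means mean lysis activity below 80%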
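Material – Cryptococcus neoformans yeast cells · Quantity – 5 × 10^6 yeast cells/mL · Buffer or medium – YPD medium · Compound – single dose · Timing – 4 h static compound exposure, 37 °C, read 1 h post-reagent · Signal – adenylate kinase release luminescence · Read-out basis – lysis from increased AK signal · Benchmarks – Clomiphene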
DENV2 CPE rescue: DENV2-induced cell death inhibition; DENV2-infected cells, cytopathic effect rescue, plate reader; CPE inhibition, % at 9.99 µM; 350,000 tested, 1.7% active; AID 651640; in the data active means CPE inhibition above about 20%, passing the limit was not always enough; inconclusive means no clear call, values can overlap the other calls; tested in BHK-21 cells
E-sel inducer: E-selectin induction on HUVECs | HUVEC E-selectin immunofluorescence imaging; normalized: neutral wells 0, TNF-alpha wells 100 | activation, % at 7.58 µM | 260,000 tested, 0.37% active;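 active means mean E-selectin-positive cell signal at least 10% of the positive control, reached in at least 60% of replicates, without over 20% cell loss; inconclusive means no rule given, readout overlaps actives, possibly toxicity-flagged; inactive means the rest, including those meeting only one limit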
Target sequence (P16581 whole entry, looked up): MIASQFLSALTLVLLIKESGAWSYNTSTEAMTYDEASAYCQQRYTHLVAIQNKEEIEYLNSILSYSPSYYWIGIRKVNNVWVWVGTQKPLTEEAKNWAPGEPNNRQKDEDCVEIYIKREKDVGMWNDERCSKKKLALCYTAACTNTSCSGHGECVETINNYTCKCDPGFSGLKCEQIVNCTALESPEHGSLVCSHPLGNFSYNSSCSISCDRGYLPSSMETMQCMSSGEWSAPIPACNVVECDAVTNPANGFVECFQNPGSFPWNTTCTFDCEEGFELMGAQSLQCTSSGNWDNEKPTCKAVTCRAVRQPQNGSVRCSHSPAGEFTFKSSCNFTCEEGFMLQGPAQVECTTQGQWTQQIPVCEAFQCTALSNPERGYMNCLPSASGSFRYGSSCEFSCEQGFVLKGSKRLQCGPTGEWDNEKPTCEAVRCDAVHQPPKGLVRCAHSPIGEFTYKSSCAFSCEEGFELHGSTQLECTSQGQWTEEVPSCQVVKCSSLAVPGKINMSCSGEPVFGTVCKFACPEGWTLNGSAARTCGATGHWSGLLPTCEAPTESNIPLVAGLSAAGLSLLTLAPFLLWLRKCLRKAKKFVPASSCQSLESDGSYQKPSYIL
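Assay system: HUVEC, human umbilical vein endothelial cells / Amount: 3,000 HUVEC/well / Controls: TNF-alpha positive control, DMSO neutral control / Compound dosing: single concentration / Medium: EGM-2 over gelatin coat / Evaluation: percent E-selectin-positive cells / Signal: immunofluorescence imaging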
miR122 inh: inhibitors of miR-122 in Huh7 cells. AID 602342. Huh7 miR-122 Renilla luciferase sensor, 48 h; neutral wells = 0, positive control = 100. activation (reporter increase), % at 12.5 µM. 340,000 tested, 0.3% active;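 active means mean replicate activation score at least 90 and every replicate individually at or above 90; inconclusive means only one of the two criteria met; inactive means neither criterion met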;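 further: higher luciferase means less miR-122 activity so hits act as miR-122 inhibitors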
Of the large screens only hits and unclear results are named; the others gave an inactive call; ! = not active in a repeat.

CC(NCCC1(C(C)C)CCOC(C)(C)C1)c1cccs1 (centres undefined)	none (no result: miR122 inh)
CCOc1ccc(/C(O)=C2/C(=O)C(=O)N(c3ncccn3)C2c2ccc(Cl)cc2)cc1 (centres undefined)	rRNA inh HTS -32
Cc1cccc(NC(=S)N(CCCN2CCOCC2)Cc2cn(C)c3ccccc23)c1	none (no result: rRNA inh HTS, DENV2 CPE rescue, E-sel inducer)
C[C@H](CO)N1C[C@H](C)[C@@H](CN(C)Cc2ccc(C(=O)O)cc2)Oc2c(NC(=O)Cc3ccccc3)cccc2C1=O	DENV2 CPE rescue 53
Cc1ccc(N2C(=O)C(F)(F)C2c2ccccc2)cc1 (centres undefined)	none
COc1ccc2oc(C(=O)N3CCc4ccccc43)c(C)c2c1	miR122 inh 137
COc1ccc(S(=O)(=O)N(C)C[C@@H]2OCCCC[C@H](C)Oc3ccc(NC(=O)c4ccccc4)cc3C(=O)N([C@H](C)CO)C[C@@H]2C)cc1	DENV2 CPE rescue 44
COc1ccc2[nH]c(=O)c(CN(c3ccccc3)S(=O)(=O)c3ccccc3)cc2c1	E-sel inducer 86.4
CC(C)NC(=O)N(C)C[C@@H]1Oc2ncc(C#CC3CCCCC3)cc2C(=O)N([C@H](C)CO)C[C@@H]1C	none (no result: Cneo AK release, DENV2 CPE rescue)
C[C@H]1CN([C@@H](C)CO)C(=O)c2cccc(NS(=O)(=O)c3ccc(F)cc3)c2O[C@@H]1CN(C)Cc1ccc(Cl)c(Cl)c1	DENV2 CPE rescue 23
Cc1ccc(NC(=O)C2=COCCO2)cc1S(=O)(=O)N1CCOCC1	none
C[C@H]1CN([C@@H](C)CO)C(=O)c2cc(NC(=O)Cn3cnnn3)ccc2O[C@@H]1CN(C)Cc1ccc2c(c1)OCO2	E-sel inducer 38.3
COc1ccc(NC(=O)N(C)C[C@H]2OCCCC[C@H](C)Oc3ccc(NC(=O)C4CCCCC4)cc3C(=O)N([C@H](C)CO)C[C@H]2C)cc1	none (no result: Cneo AK release, DENV2 CPE rescue, miR122 inh)
CN1CCN(C(=O)C2=C[C@@H](c3ccc(C(F)(F)F)cc3)C[C@@H](OCc3ccc(CO)cc3)O2)CC1	DENV2 CPE rescue 78! (no result: miR122 inh)
COc1cccc(CNC(=O)C[C@@H]2C=C[C@H](NC(=O)C3CCOCC3)[C@@H](CO)O2)c1	none (no result: miR122 inh)
Cc1ccc(-c2c[n+](CC(=O)c3cccs3)c3n2CCC3)cc1	rRNA inh HTS -44 (no result: Cneo AK release, E-sel inducer, miR122 inh)
Cc1ccc(S(=O)(=O)N(C)C[C@H]2Oc3ccc(NC(=O)CCCN(C)C)cc3CC(=O)N([C@@H](C)CO)C[C@H]2C)cc1	DENV2 CPE rescue 43.0
COc1ccc(NC(=O)Nc2ccc3c(c2)CC(=O)N([C@H](C)CO)C[C@@H](C)[C@@H](CN(C)S(=O)(=O)c2cn(C)cn2)O3)cc1	none (no result: E-sel inducer)
COc1cccc(S(=O)(=O)N(C)C[C@@H]2OCc3ccccc3-c3ccccc3C(=O)N([C@@H](C)CO)C[C@@H]2C)c1	Cneo AK release 99.9 (no result: miR122 inh)
O=C(C[C@@H]1CC[C@@H](NS(=O)(=O)c2ccccc2)[C@H](CO)O1)N1CCN(c2ccccc2)CC1	none (no result: Cneo AK release, miR122 inh)
CO[C@H]1CN(C)C(=O)c2cc(NS(=O)(=O)c3ccc(Cl)cc3)ccc2OC[C@H](C)NC[C@H]1C	none
OC[C@@H]1[C@H](c2ccc(-c3ccc(F)cc3)cc2)[C@H]2CN(Cc3ccccn3)CCCCN12	DENV2 CPE rescue 32.7
CO[C@@H]1CN(C)C(=O)c2ccc(NS(=O)(=O)c3ccccc3)cc2OC[C@@H](C)N(Cc2ccccn2)C[C@H]1C	none (no result: miR122 inh)
Cc1c(Cl)c(C(=O)N2CCCCCC2)nn1C	none (no result: miR122 inh)
C[C@@H]1CN([C@H](C)CO)C(=O)c2cc(NC(=O)c3ccccc3)ccc2O[C@@H](C)CCCCO[C@H]1CN(C)Cc1ccc(Cl)c(Cl)c1	none (no result: Cneo AK release, DENV2 CPE rescue, miR122 inh)
CN(C)CCN1CCN(C(c2ccnc3ccccc23)c2nnnn2-c2ccc3c(c2)OCCO3)CC1 (centres undefined)	DENV2 CPE rescue 22 (no result: Cneo AK release, miR122 inh)
CN(C)CC(=O)N1[C@H](C#N)[C@H](c2ccc(-c3ccc(C(=O)N(C)C)cc3)cc2)[C@H]1CO	DENV2 CPE rescue 37 (no result: miR122 inh)
CCS(=O)(=O)N1CC2(C1)[C@H](c1ccccc1)[C@@H](CO)N2C(=O)C1CC1	DENV2 CPE rescue 23 (no result: Cneo AK release, miR122 inh)
O=C(C1CCCCC1)N1CC2(C1)[C@H](c1ccccc1)[C@@H](CO)N2Cc1ccccc1F	none (no result: Cneo AK release, miR122 inh)
C[C@@H]1C=C(C(=O)N2CCN(Cc3ccc4c(c3)OCO4)CC2)O[C@H](OCc2ccc(CO)cc2)C1	none (no result: rRNA inh HTS, E-sel inducer, miR122 inh)
CC(=O)C1CN(S(=O)(=O)c2ccc(C)cc2)C(c2ccccc2)CC1C (centres undefined)	DENV2 CPE rescue 39 (no result: Cneo AK release, miR122 inh)
CO[C@@H]1CN(C)C(=O)c2cc(NC(=O)NC(C)C)ccc2OC[C@@H](C)N(S(C)(=O)=O)C[C@@H]1C	none (no result: Cneo AK release, miR122 inh)
COc1ccc(C(=O)Nc2ccc3c(c2)OCCO3)cc1[N+](=O)[O-]	E-sel inducer 46.2 (no result: Cneo AK release)
COc1ccc(S(=O)(=O)Nc2ccc3c(c2)C(=O)N([C@H](C)CO)C[C@H](C)[C@@H](CN(C)Cc2ccc(C(=O)O)cc2)OCCCC[C@@H](C)O3)cc1	DENV2 CPE rescue 32.6
COCC(=O)N1CCC2(CC1)CN(C(=O)COC)[C@@H](CO)c1c2c2ccc(OC)cc2n1C	none (no result: Cneo AK release, miR122 inh)
COc1ccc(-c2ccccc2[C@H]2[C@@H](C#N)N(C(=O)C3CC3)[C@@H]2CO)cc1	none (no result: Cneo AK release, miR122 inh)
C[C@@H]1CCCCO[C@H](CN(C)S(=O)(=O)c2ccccc2)[C@@H](C)CN([C@H](C)CO)C(=O)c2cc(NC(=O)Nc3ccccc3)ccc2O1	none (no result: E-sel inducer)
CCc1ccc(-c2nc(CSCC(=O)N3CCN(c4ncccn4)CC3)c(C)o2)cc1	DENV2 CPE rescue 86.5
CN(C)CC(=O)N1CCCCN2[C@@H](CO)[C@H](c3ccc(/C=C/c4ccccc4)cc3)[C@@H]2C1	none
Cc1nc(N)c(CC(Br)CBr)c(Cl)n1 (centres undefined)	rRNA inh HTS -38, DENV2 CPE rescue inconclusive (no result: Cneo AK release, E-sel inducer)
Cc1ccc(S(=O)(=O)Cc2ccccc2Cl)cc1	DENV2 CPE rescue 29 (no result: Cneo AK release, E-sel inducer, miR122 inh)
Cc1noc(C)c1S(=O)(=O)Nc1ccc2c(c1)C(=O)N([C@H](C)CO)C[C@@H](C)[C@H](CN(C)C(=O)Nc1ccc(F)cc1)OCCCC[C@H](C)O2	none
COc1ccc(S(=O)(=O)N(C)C[C@@H]2Oc3c(NC(=O)CCCCCC(=O)Nc4ccccc4N)cccc3C(=O)N([C@H](C)CO)C[C@H]2C)cc1	DENV2 CPE rescue 32.1 (no result: Cneo AK release, miR122 inh)
COc1ccc(NS(=O)(=O)c2cc(NC(=O)c3cnccn3)ccc2OC)cc1Br	rRNA inh HTS -31
COc1ccc(CN2C[C@@H](C)[C@H](OC)CN(C)C(=O)c3ccc(NC(C)=O)cc3OC[C@H]2C)cc1	none (no result: rRNA inh HTS, Cneo AK release, E-sel inducer, miR122 inh)
CCc1cc2c(NC(Cc3c[nH]c4ccccc34)C(=O)O)nc(C)nc2s1 (centres undefined)	rRNA inh HTS -27.9 (no result: Cneo AK release, miR122 inh)
O=C(C[C@@H]1CC[C@@H]2[C@H](COC[C@H](O)CN2CC2CCOCC2)O1)N1CCOCC1	DENV2 CPE rescue 102.4
Cc1noc(C)c1S(=O)(=O)N(C)C[C@@H]1Oc2ccc(NC(=O)CCN3CCOCC3)cc2CC(=O)N([C@@H](C)CO)C[C@H]1C	none (no result: Cneo AK release, miR122 inh)
CCN(CC)c1ccc2cc(C(=O)NCc3ccc(F)cc3)c(=N)oc2c1	DENV2 CPE rescue 26
CCOC(=O)c1sc(NC(=O)CN2CC(C)OC(C)C2)nc1C (centres undefined)	none (no result: E-sel inducer, miR122 inh)
O=C(NCCc1ccncc1)[C@@H]1[C@@H](CO)[C@@H]2Cn3c(ccc(-c4cccc(F)c4)c3=O)[C@H]1N2	DENV2 CPE rescue 85
COc1ccc(-c2nc(C(=O)O)cs2)cc1OC	none (no result: Cneo AK release, E-sel inducer)
C[C@@H]1CN([C@H](C)CO)C(=O)c2cccc(NC(=O)Nc3ccc(F)cc3)c2O[C@@H]1CN(C)Cc1ccc(Oc2ccccc2)cc1	none
